The text below walks through data of ChEMBL document CHEMBL1275487, “Reduced biocide susceptibility in Candida albicans biofilms” (Antimicrob Agents Chemother, 2008).

SMILES strings stand for the structures.

The subject of assay [1] is Candida albicans. Nature of the assay: Antifungal activity against Candida albicans DAY 185 assessed as inhibition of biofilm formation after 24 hrs by XTT reduction assay. The format is functional, organism-based. Summed up: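 Biocides were added to the wells at the time of inoculation in 96-well polystyrene plates (RPMI-MOPS, 10^6 to 10^7 cells/well) and incubated 24 h at 30°C (H2O2 1 to 1,000 mM; EtOH 0.05 to 50%; SDS 0.0004 to 0.4%). XTT reduction was then read. EC50 and EC80 are the concentrations giving 50% and 80% OD reduction versus no-drug controls. Triplicate, two occasions.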
For orientation: Tetrazolium assays rely on reduction of a dye to a coloured formazan, in cell work by metabolically active cells.

The subject of assay [2] is Candida albicans. Nature of the assay: Antifungal activity against Candida albicans DAY 185 assessed as decrease mature biofilm burden after 24 hrs by XTT reduction assay. In kind it is functional, organism-based. Summed up:
(§1)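 Biofilms formed in 96-well polystyrene plates in RPMI-MOPS, inoculum 10^6 to 10^7 cells/well, 24 h at 30°C, then washed twice with PBS. Biocides were added with fresh medium to the 24 h mature biofilms (H2O2 1 to 1,000 mM; EtOH 0.05 to 50%; SDS 0.0004 to 0.4%). After a further 24 h at 30°C, metabolic activity was read by XTT reduction. EC50 and EC80 are the concentrations giving 50% and 80% reduction in OD versus no-drug controls. Triplicate, two occasions.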

The test system of assay [3] is Candida albicans. Nature of the assay: Antifungal activity against Candida albicans K1 assessed as decrease mature biofilm burden after 24 hrs by XTT reduction assay. The format is functional, organism-based. Summed up: as §1
In assay [4] the test system is Candida parapsilosis. Nature of the assay: Antifungal activity against Candida parapsilosis 5986 assessed as decrease mature biofilm burden after 24 hrs by XTT reduction assay. In kind it is functional, organism-based. In a few lines: as §1
The test system of assay [5] is Nakaseomyces glabratus. Nature of the assay: Antifungal activity against Candida glabrata 5740 assessed as decrease mature biofilm burden after 24 hrs by XTT reduction assay. The format is functional, organism-based. Summed up:
as §1

The test system of assay [6] is Candida albicans. In words: FICI in Candida albicans DAY 185 after 24 hrs in presence of fluconazole. The format is functional. In a few lines: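 Checkerboard format on 24 h mature biofilms, with each biocide combined with fluconazole (0.0625 to 1,000 μg/ml). Incubation was 24 h with the combination, followed by an XTT reduction readout against no-drug controls. Fractional inhibitory concentration indices were calculated to gauge how each biocide affects fluconazole activity.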

In assay [7] the test system is Candida albicans. Nature of the assay: Antifungal activity against Candida albicans DAY 185 grown as planktonic cells by CLSI method. In kind it is functional. Summed up:
(§2)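 Planktonic biocide MICs were determined by CLSI broth microdilution using CLSI endpoints, with the standard CLSI inoculum (0.5 × 10^3 to 2.5 × 10^3 CFU/ml) in RPMI-MOPS. Triplicate, two occasions.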

Assay [8] deals with Candida albicans. In words: Antifungal activity against Candida albicans K1 grown as planktonic cells by CLSI method. In kind it is functional. In a few lines: as §2
Assay [9] concerns Candida parapsilosis. Nature of the assay: Antifungal activity against Candida parapsilosis 5986 grown as planktonic cells by CLSI method. The format is functional. In a few lines: as §2
Assay [10] concerns Nakaseomyces glabratus. Nature of the assay: Antifungal activity against Candida glabrata 5740 grown as planktonic cells by CLSI method. The format is functional. Summed up:
as §2

In assay [11] the test system is Candida albicans. In words: Antifungal activity against Candida albicans DAY 185 grown as planktonic cells using 10^6 to 10^7 cells by CLSI method. In kind it is functional, organism-based. Summed up:
(§3)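 Planktonic susceptibility was tested by the CLSI method with the inoculum raised to the mature-biofilm cell density (10^6 to 10^7 cells/well) in RPMI-MOPS. EC50 and EC80 values were derived. Triplicate, two occasions.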

Assay [12] deals with Candida albicans. Nature of the assay: Antifungal activity against Candida albicans K1 grown as planktonic cells using 10^6 to 10^7 cells by CLSI method. The format is functional, organism-based. In a few lines: as §3
Assay [13] has as its system Candida parapsilosis. Nature of the assay: Antifungal activity against Candida parapsilosis 5986 grown as planktonic cells using 10^6 to 10^7 cells by CLSI method. The format is functional, organism-based. Summed up: as §3
Assay [14] deals with Nakaseomyces glabratus. In words: Antifungal activity against Candida glabrata 5740 grown as planktonic cells using 10^6 to 10^7 cells by CLSI method. In kind it is functional, organism-based. In a few lines: as §3

In the case of `CCO` [ALCOHOL], the EC50 was determined as 35% in the assay on Candida albicans [1]; 35% in the assay with Candida albicans [2]; 25% in the assay with Candida albicans [3]; 25% in the assay with Candida parapsilosis [4]; 25% in the assay with Nakaseomyces glabratus [5]; 6% in the assay with Candida albicans [11]. Also, the values for the EC50 in the assay on Candida albicans [12], with Candida parapsilosis [13] and with Nakaseomyces glabratus [14] were 6%, 6% and 13%, respectively. Moreover, the EC80 with Candida albicans [1] turned out to be 35%; with Candida albicans [2], 40%; in the assay with Candida albicans [3], 25%; in the assay with Candida parapsilosis [4], 25%; with Nakaseomyces glabratus [5] it was 25%; with Candida albicans [11], 13%. The EC80 in the assay with Candida albicans [12] was 13%; with Candida parapsilosis [13], 6%; with Nakaseomyces glabratus [14], 13%. In addition, the “fractional inhibitory concentration index (FICI)” value in the assay on Candida albicans [6] is on record as less than 0.5. Further, the MIC in the assay with Candida albicans [7] was 3%; with Candida albicans [8], 1.5%; against Candida parapsilosis [9] it was 1.5%; in the assay with Nakaseomyces glabratus [10], 3%.

Take `CCCCCCCCCCCCOS(=O)(=O)[O-].[Na+]` [SODIUM LAURYL SULFATE]: the EC50 worked out at 0.05% with Candida albicans [1]; 0.15% in the assay with Candida albicans [2]; 0.05% in the assay on Candida albicans [3]; 0.05% with Candida parapsilosis [4]; 0.05% in the assay with Nakaseomyces glabratus [5]; 0.05% in the assay on Candida albicans [11]. The EC50 in the assay on Candida albicans [12], with Candida parapsilosis [13] and in the assay on Nakaseomyces glabratus [14] was 0.03% throughout. For the same compound, the EC80 turned out to be 0.1% with Candida albicans [1]; 0.15% with Candida albicans [2]; 0.1% with Candida albicans [3]; 0.1% in the assay with Candida parapsilosis [4]; 0.05% in the assay on Nakaseomyces glabratus [5]; 0.05% in the assay on Candida albicans [11]. In addition, the EC80 is recorded as 0.05% with Candida albicans [12], 0.05% in the assay on Candida parapsilosis [13] and 0.03% in the assay on Nakaseomyces glabratus [14]. In addition, in the assay on Candida albicans [6], the “fractional inhibitory concentration index (FICI)” value amounted to 1. Further, the MIC against Candida albicans [7], in the assay on Candida albicans [8], in the assay on Candida parapsilosis [9] and in the assay with Nakaseomyces glabratus [10] was 0.01% each time.
